# Compound activity as filed in PubChem BioAssay.
# CSC inhib = cancer stem cell viability inhibitors, primary screen, luminescence | cancer stem cell-like cells viability | inhibition, % at 7.5 µM | 300,000 tested, 1.1% active; in the data active = inhibition above about 75%; tested in HMLE shEcad cells
# SKKanGAS inh = S. pyogenes SKKanGAS growth inhibitors in kanamycin, primary screen, streptokinase expression inhibitor project, SKKanGAS strain, BacTiter-Glo luminescence; inhibition, % at 7.5 µM; 300,000 tested, 1.3% active; AID 1662, 2009; 6 h;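 active = mean replicate score, as percent of positive control median, at least 50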;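 also: strain carries kanamycin resistance gene driven by streptokinase promoter and grows in 40 µg/ml kanamycin; loss of luminescence reflects streptokinase promoter inhibition or plain growth inhibition; 0% = median of DMSO wells and 100% = positive control at its reference dose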
# XBP1 UPR activ = activators of adaptive XBP1 UPR arm, primary screen, cell-based, CHO-XBP1 luciferase reporter, luminescence, uHTS. IRE1-XBP1 UPR activation; percent of tunicamycin response, DMSO as zero. activation, % at 20 µM. 330,000 tested, 0.33% active. AID 463104, 2010;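 active = versus positive control, 20 µM dose yields 30% or more activation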;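 also: 100% = tunicamycin at 10 µg/mL and 0% = DMSO only wells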
#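 Material: CHO-XBP1 cells stably carrying IRE1-XBP1-driven luciferase reporter | Medium: F12 with 10% serum | Compound dosing: 20 µM single concentration, DMSO 1% | Incubation: Overnight seeding at 37 °C, 6 h compound treatment at 37 °C | Detection: Steady-Glo luminescence read | Read-out basis: % activation of reporter signal versus tunicamycin and DMSO controls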
# Mdm2-MdmX inh = inhibitors of human Mdm2-MdmX association, primary screen, cell-based, luminescence, split luciferase, SaOS-2, uHTS | Protein Mdm4 (Homo sapiens) + E3 ubiquitin-protein ligase Mdm2 (Homo sapiens), … | SaOS-2 split-luciferase Mdm2/MdmX complementation | inhibition, % at 8 µM | 330,000 tested, 3% active;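 active = inhibition of at least 50% at 8 µM in the primary screen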
# Beta apoptosis = inhibitors of cytokine-induced beta cell apoptosis, primary screen, luminescence | AID 435005, 2010 | protection from apoptosis, % (test concentration not listed) | INS-1E cytokine-induced death, ATP luminescence, 48 h; percent of positive-control rescue, neutral wells zero | 300,000 tested, 0.8% active;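 active = Every replicate reaches about 75%, or at least half do and their mean reaches it too, limit read from the data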;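 also: 0% = cytokine-treated negative control wells and 100% = positive control rescue; higher means more ATP so stronger rescue from cytokine killing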
# UPR CHOP act = activators of apoptotic CHOP UPR arm, primary screen, cell-based, CHO-CHOP luciferase reporter, luminescence, uHTS; UPR activation; percent of tunicamycin response over DMSO baseline; activation, % at 10 µM; 330,000 tested, 0.34% active; AID 449763, 2010;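 active = at 10 µM dose, activation of 40% or more, normalized to positive control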;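 also: 100% = tunicamycin at 10 µg/mL and 0% = DMSO alone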
#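 Assay system: CHO-CHOP cells, stable luciferase reporter of PERK-eIF2a-CHOP signalling / Buffer or medium: F12 plus 10% serum / Compound dosing: one dose, 10 µM in 0.5% DMSO / Times: 6 h compound treatment, 37 °C / Technique: luciferase luminescence / Read-out: % reporter activation, DMSO baseline versus tunicamycin full activation / Benchmarks: tunicamycin and DMSO controls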
# UPR XBP1 confirm = IRE1-XBP1 UPR arm activators, confirmation, cell-based, CHO-XBP1 luciferase reporter, luminescence, single concentration; shares compounds with XBP1 UPR activ; activation, % at 20 µM; 1,000 tested, 63% active; AID 485299, 2010;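 active = reporter signal at least 30% of the positive control's activation in two or more of four replicate wells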;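 also: plate controls were DMSO negative control for no effect and tunicamycin 10 µg/mL positive control for full effect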
# * marks the source's active call; other numbers are inactive results; . = no result given. This is a sample that favours compounds with a hit; in the whole collection about 4.8% have one here.
SMILES,CSC inhib,SKKanGAS inh,XBP1 UPR activ,Mdm2-MdmX inh,Beta apoptosis,UPR CHOP act,UPR XBP1 confirm
Cc1cc(C)c(NC(=O)CSc2nc(COc3ccccc3)nc3ccccc23)c(C)c1,28,-13,53*,45,-4,1,47*
C[C@H]1[C@H](NC(=O)C(=NOC(C)(C)C(=O)O)c2csc(N)n2)C(=O)N1S(=O)(=O)O,-5,.,-8,-1,-6,-1,.
COc1cc2c(cc1OC)C(c1cc(C)ccc1C)CC(=O)N2 (stereo not drawn),-7,-3,-3,9,4,-1,.
Cc1ccc2nc(Nc3nc(C)cc(-c4ccccc4)n3)[nH]c(=O)c2c1,3,86*,31*,38,22,7,62*
Cc1cc(N2C(=O)Cc3ccccc3C2=O)ccc1C(C)C,2,-7,0,12,-2,0,.
NC(=O)CCCn1c(C(=O)c2cc(Cl)c(N)c(Cl)c2)c2ccc(C(F)(F)F)cc2[n+]1[O-],-7,6,0,23,-1,0,.
CCOC(=O)c1c(NC(=O)CSc2nnc3c(n2)[nH]c2ccc(F)cc23)sc(C(C)=O)c1C,-2,.,62*,29,6,15,51*
O=C(COC(=O)C1C2CC3OC(=O)C1C3C2)Nc1ccc(Br)cc1 (stereo not drawn),-16,-9,8,-20,-5,2,.
O=c1c2ccccc2nc(COc2ccccc2)n1/N=C/c1ccc(O)c(O)c1,35,1,32*,16,6,3,24
O=C(Nc1ccc2oc(-c3ccccc3Cl)nc2c1)c1cncc(Br)c1,24,-2,32*,34,.,4,80*
COc1ccc(/C=C2\SC(=S)N(CCCC(=O)Nc3cc(C)on3)C2=O)cc1OC,7,2,42*,26,0,1,2
CCOC(=O)C1=C(O)/C(=C/c2cc(OC)c(OC)c(OC)c2)SC1=Nc1ccc(OC)cc1,-5,9,36*,50,3,4,18
CC(Oc1ccccc1Cl)C(=O)Nc1ccccc1C(=O)N1CCOCC1 (stereo not drawn),-10,-2,32*,24,-3,-2,0
OCC[C@@H]1C[C@@H](O)[C@H](O)[C@]2(CCc3ccccc3O2)O1,-3,9,-3,15,0,2,.
Cc1sc(NC(=O)c2ccco2)c(C(c2cccnc2)N2CCN(c3ccc(F)cc3)CC2)c1C (stereo not drawn),24,16,33*,45,29,17,18
S=C(Nc1cccc(Cl)c1)NC1CCCCC1,-18,2,37*,8,-3,0,-1
CCCC(=O)Nc1c2c(nc3ccccc13)N(c1ccccc1)CC2,-3,1,-1,-10,4,-1,.
Cc1cnc(NC(=O)c2cc3c(C)nn(Cc4ccccc4Cl)c3s2)s1,35,54*,43*,41,-2,4,82*
O=C(Nc1cccnc1)/C(N=Nc1ccc(Cl)c(C(F)(F)F)c1)=C(\O)c1ccccc1,3,4,49*,27,-2,13,27
CC(C)(CNC(=O)c1cccc(F)c1)CNC(=O)c1cccc(F)c1,-15,-5,-1,-1,0,-2,.
O=C(/C=C/c1cccnc1)c1cc(F)ccc1O,0,-9,-2,6,-4,1,.
Nc1c(Cl)ncnc1N/N=C/c1ccnc2ccccc12,-37,-7,4,17,4,2,.
CNC(=O)c1ccc(-n2nc(C)cc2-c2ccccc2)cc1,-29,0,44*,-3,-2,2,0
